Laboratory results: ChEMBL document CHEMBL2029341, “Synthesis and evaluation of indole-based chalcones as inducers of methuosis, a novel type of nonapoptotic cell death” (J Med Chem, 2012)
Active and inactive are the calls of the source. The rule behind the calls is not given here.

How the values were obtained:
U-251 [1] = assay: Cytotoxicity against human U251 cells assessed as colony formation at 10 uM treated for 48 hrs followed by washout measured after 2 weeks relative to control
U-251 [2] = assay: Cytotoxicity against human U251 cells assessed as reduction of cell viability at 10 uM after 48 hrs by MTT assay relative to control
U-251 [3] = assay: Induction of methuosis in human U251 cells assessed as induction of cellular vacuolization at 10 uM after 24 to 48 hrs by phase contrast microscopic analysis; assay type: functional, cell-based
In short: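 U251 glioblastoma cells in DMEM with 10% FBS at 37 °C under 5% CO2. Compound added in DMSO at 10 μM one day after plating; vehicle-only controls. Live cells examined by phase-contrast microscopy at 24 and 48 h for phase-lucent cytoplasmic vacuoles, with cell rounding and detachment taken as methuosis hallmarks.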

U-251 [4] = assay: Cytotoxicity against human U251 cells assessed as inhibition of colony formation at 10 uM treated for 48 hrs followed by washout measured after 2 weeks relative to control; assay type: functional
In short: (§1)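 U251 cells at 2,500 per 100 mm dish; one day after plating, compound added for 48 h (10 μM, or graded concentrations), then removed and cultures refed every 2 d. Colonies >50 cells counted at two weeks after methanol fixation and crystal violet staining; percent of DMSO control dishes, mean ± S.D. of three dishes.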

U-251 [5] = assay: Induction of methuosis in human temozolomide-resistant U251 cells assessed as induction of cellular vacuolization at 2.5 to 10 uM after 3 days by phase contrast microscopic analysis; assay type: functional, cell-based
U-251 [6] = assay: Induction of methuosis in human U251 cells assessed as induction of cellular vacuolization at 2.5 to 10 uM after 3 days by phase contrast microscopic analysis; assay type: functional, cell-based
U-251 [7] = assay: Cytotoxicity against human temozolomide-resistant U251 cells assessed as reduction of cell viability at 2.5 to 10 uM after 48 hrs by colony formation assay
U-251 [8] = assay: Induction of methuosis in human U251 cells assessed as induction of cellular vacuolization at 2.5 uM after 1 to 2 days by phase contrast microscopic analysis; assay type: functional, cell-based
In short: (§2)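 One day after plating, U251 cells given 2.5 μM or 10 μM final compound or DMSO vehicle; live cells viewed by phase-contrast microscopy on three sequential days, without medium change or compound replenishment, for phase-lucent cytoplasmic vacuoles, rounding and detachment.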

U-251 [9] = assay: Cytotoxicity against human U251 cells assessed as inhibition of colony formation at 2 to 10 uM treated for 48 hrs followed by washout measured after 2 weeks relative to control; assay type: functional, cell-based
In short: as §1

U-251 [10] = assay: Cytotoxicity against human U251 cells assessed as reduction of cell growth and viability at 2.5 to 10 uM after 3 days by cell counting
U-251 [11] = assay: Induction of methuosis in human U251 cells assessed as induction of cellular vacuolization at 2.5 after 3 days by phase contrast microscopic analysis; assay type: functional, cell-based
In short: as §2

U-251 [12] = assay: Cytotoxicity against human U251 cells assessed as inhibition of colony formation at 5 to 20 uM treated for 48 hrs followed by washout measured after 2 weeks relative to control; assay type: functional, cell-based
In short: as §1

U-251 [13] = assay: Cytotoxicity against human U251 cells after 48 hrs by MTT assay; conditions: U-251, 48 h

SMILES	level, % of control at 10 µM (U-251 [1]) [%]	Activity (U-251 [2]) [%]	Activity (U-251 [3])	other results
O=C(/C=C/c1c[nH]c2ccc(O)cc12)c1ccncc1	72	107	inactive	
Cc1[nH]c2ccc(OCc3ccc(C(=O)O)cc3)cc2c1/C=C/C(=O)c1ccncc1	71	79	inactive	
Oc1cccc(/N=C/c2c[nH]c3ccccc23)c1			inactive	
O=C(NCCc1c[nH]c2ccc(Cl)cc12)c1cccnc1			inactive	
Cc1[nH]c2ccc(N=[N+]=[N-])cc2c1/C=C/C(=O)c1ccncc1				inhibition (U-251 [4]): Active
COc1ccc2[nH]cc(/C=C/C(=O)c3cccnc3)c2c1	99	90	inactive	
O=C(/C=C/c1c[nH]c2ccccc12)c1ccccc1	76	109	inactive	
O=C(/C=C/c1c[nH]c2ccccc12)c1cccnc1	71	72	inactive	
O=C(/C=C/c1c[nH]c2ccccc12)c1ccc(Cl)cc1			inactive	
Cc1[nH]c2ccc(O)cc2c1/C=C/C(=O)c1ccncc1	43	101	Active	
Cc1ccc(C(=O)/C=C/c2c[nH]c3ccccc23)cc1			inactive	
COc1ccc2[nH]cc(/C=C/C(=O)c3cnccn3)c2c1	96	88	inactive	
COC(=O)c1ccc(COc2ccc3[nH]c(C)c(/C=C/C(=O)c4ccncc4)c3c2)cc1	76	79	inactive	
O=C(COc1ccccc1)c1c[nH]c2ccccc12			inactive	
COc1cc2c(/C=C/C(=O)c3ccncc3)c(C)[nH]c2cc1N=[N+]=[N-]				inhibition (U-251 [4]): Active
COc1ccc2c(c1)c(/C=C/C(=O)c1ccncc1)cn2C	52	73	Active	
COc1ccc2[nH]cc(/C=C/C(=O)c3ccncc3)c2c1	2	58	Active	
O=C(/C=C/c1c[nH]c2ccc(OCc3ccccc3)cc12)c1ccncc1	8	56	Active	
Cc1[nH]c2ccccc2c1/C=C/C(=O)c1ccncc1	8	24	Active	Activity (U-251 [5]): Active; Activity (U-251 [6]): Active; Activity (U-251 [7]): Active; Activity (U-251 [8]): Active; inhibition (U-251 [9]): Active; inhibition (U-251 [10]): Active; Activity (U-251 [11]): inactive; inhibition (U-251 [12]): Active; IC50 (U-251 [13]): 4.8 µM
COc1ccc(C(=O)/C=C/c2c[nH]c3ccc(Br)cc23)cc1			inactive	
O=C(/C=C/c1c[nH]c2ccccc12)c1ccncc1	22	58	Active	
O=C(/C=C/c1c[nH]c2ccccc12)c1ccccn1	53	96	inactive	
